Among the data in ChEMBL document CHEMBL3352720, “Novel alkylphospholipid-DTC hybrids as promising agents against endocrine related cancers acting via modulation of Akt-pathway” (Eur J Med Chem, 2014) are Activity and IC50 values, retold here.

SMILES strings stand for the structures.

The subject of assay [1] is MCF7. Description: Induction of cell cycle arrest in human MCF7 cells assessed as accumulation at G2/M phase incubated for 24 hrs by propidium iodide staining based FACS assay (reference value: 1.47%). In kind it is functional. Background: Flow cytometry measures light scatter and fluorescence of single cells or particles in a stream.
Assay [2] deals with MCF7. Description: Induction of apoptosis in human MCF7 cells assessed as late apoptotic cells level incubated for 24 hrs by annexin-V and propidium iodide staining based flow cytometry (reference value: 1.85%). The format is functional.
Assay [3] has as its system MCF7. Briefly: Induction of cell cycle arrest in human MCF7 cells assessed as accumulation at sub-diploid phase incubated for 24 hrs by propidium iodide staining based FACS assay (reference value: 7.26%). The format is functional.
Assay [4] has as its system MCF7. Description: Induction of cell cycle arrest in human MCF7 cells assessed as accumulation at G0/G1 phase incubated for 24 hrs by propidium iodide staining based FACS assay (reference value: 53.32%). The format is functional.
Assay [5] has as its system MCF7. Briefly: Antiproliferative activity against human MCF7 cells assessed as inhibition of cell proliferation incubated for 18 hrs followed by MTT addition for 4 hrs by MTT assay. The format is functional, cell-based. The procedure, abridged: (§1)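 MTT assay. Cells were grown in DMEM with 10% FBS at 37 °C, 5% CO2, 90% relative humidity. 1 × 10⁴ cells per well were seeded and held 24 h, then exposed to compounds diluted in culture medium for 18 h. MTT (5 mg/mL stock) was added for a further 4 h.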

The nature of assay [6]: Antiproliferative activity against human PC3 cells assessed as inhibition of cell proliferation incubated for 18 hrs followed by MTT addition for 4 hrs by MTT assay. The format is functional, cell-based. The settings on record: PC-3. The procedure, abridged: as §1
On the technique in general: Tetrazolium dyes change colour on reduction, which living cells bring about.

Assay [7] concerns MCF7. Description: Induction of apoptosis in human MCF7 cells assessed as viable cells level incubated for 24 hrs by annexin-V and propidium iodide staining based flow cytometry (reference value: 89.58%). The format is functional.
The subject of assay [8] is MCF7. Description: Induction of apoptosis in human MCF7 cells assessed as necrotic cells level incubated for 24 hrs by annexin-V and propidium iodide staining based flow cytometry (reference value: 2.15%). The format is functional.
The subject of assay [9] is MCF7. Description: Induction of apoptosis in human MCF7 cells assessed as early apoptotic cells level incubated for 24 hrs by annexin-V and propidium iodide staining based flow cytometry (reference value: 6.42%). The format is functional.
For the next assay, the system named is MDA-MB-231. Briefly: Antiproliferative activity against human MDA-MB-231 cells assessed as inhibition of cell proliferation incubated for 18 hrs followed by MTT addition for 4 hrs by MTT assay. In kind it is functional, cell-based. In short, it runs like this:
as §1

Assay [10] can be described thus: Antiproliferative activity against human DU145 cells assessed as inhibition of cell proliferation incubated for 18 hrs followed by MTT addition for 4 hrs by MTT assay. In kind it is functional, cell-based. As to conditions: DU-145. In short, it runs like this:
as §1

Assay [11] relates to MCF7. Briefly: Induction of cell cycle arrest in human MCF7 cells assessed as accumulation at S phase incubated for 24 hrs by propidium iodide staining based FACS assay (reference value: 45.21%). In kind it is functional.
In assay [12] the test system is MCF7. Description: Induction of mitochondrial membrane potential loss in human MCF7 cells assessed as increase in JC1 dye monomer green fluorescence incubated for 24 hrs by JC1 dye based flow cytometry (reference value: 1.78%). In kind it is functional.
A further assay has as its system HEK293. Briefly: Antiproliferative activity against HEK293 cells assessed as inhibition of cell proliferation incubated for 18 hrs followed by MTT addition for 4 hrs by MTT assay. The format is cell-based. The settings on record: Homo sapiens. In short, it runs like this: as §1

As a reminder, the IC50 is the concentration needed to halve the response being measured. `CCCCCCCCCCCCCCCCOP(=O)([O-])OCC[N+](C)(C)C` [MILTEFOSINE]: the Activity in the assay on MCF7 [1] is reported as 2.14%; in the assay with MCF7 [2], 9.43%; in the assay on MCF7 [3], 3.48%; in the assay with MCF7 [4], 64.8%; with MCF7 [7] it was 43.6%; in the assay on MCF7 [8] it was 2.15%. The Activity with MCF7 [9] is listed as 44.84%; in the assay with MCF7 [11], 33.07%; in the assay on MCF7 [12], 50.05%. The IC50 in the assay with MCF7 [5] worked out at 34.7 µM; in [6] it was 19.9 µM; in the assay with MDA-MB-231, 2.08 µM; in assay [10], 25.8 µM.

For `CCCCCCCCCCOP(=O)(O)OCCSC(=S)N1CCCC1`, the IC50 in the assay on HEK293 was over 100 µM; in the assay on MCF7 [5], 70 µM; in [6] it was 56.1 µM; in the assay with MDA-MB-231, 67 µM; in assay [10], 46.1 µM.

With `CCCOP(=O)(O)OCCSC(=S)N1CCN(C)CC1`, the IC50 in the assay on HEK293 was 39.6 µM; in the assay with MCF7 [5], 59 µM; in assay [6], over 100 µM; in the assay with MDA-MB-231, 62 µM; in assay [10], over 100 µM.

`CCCOP(=O)(O)OCCSC(=S)N1CCCC1`: the concentration for half-maximal inhibition (IC50) was over 100 µM in the assay with HEK293; 73 µM in the assay on MCF7 [5]; over 100 µM in assay [6]; 67 µM in the assay on MDA-MB-231; over 100 µM in assay [10].

With `CCCCCCCCOP(=O)(O)OCCSC(=S)N1CCCCCC1`, the IC50 in the assay on HEK293 is over 100 µM; in the assay on MCF7 [5] it was 78 µM; in assay [6] it was 56.8 µM; with MDA-MB-231 it was 27 µM; in [10] it was 59.1 µM.

In the case of `CCCCCCOP(=O)(O)OCCSC(=S)N1CCCCC1`, the 50% inhibitory concentration (IC50) in the assay on HEK293 is over 100 µM; in the assay with MCF7 [5] it was 62 µM; in assay [6], over 100 µM; in the assay with MDA-MB-231, 85 µM; in assay [10], over 100 µM.

Take `CCCCCCOP(=O)(O)OCCSC(=S)N1CCCC1`: the 50% inhibitory concentration (IC50) with HEK293 is over 100 µM; in the assay on MCF7 [5], 100 µM; in assay [6], over 100 µM; with MDA-MB-231 it was 54 µM; in assay [10] it was over 100 µM.

For `CCCCCCCCCCCCCCCCOP(=O)(O)OCCSC(=S)N1CCCCCC1`, the IC50 in the assay with HEK293 is over 100 µM; in the assay with MCF7 [5], over 100 µM; in assay [6], 32.1 µM; with MDA-MB-231, over 100 µM; in assay [10], 17.6 µM.

For the molecule `CCCCCCCCOP(=O)(O)OCCSC(=S)N1CCCCC1`, the IC50 was 69 µM in the assay on HEK293; 26 µM in the assay with MCF7 [5]; over 100 µM in [6]; 11.9 µM with MDA-MB-231; over 100 µM in assay [10].

For `CCCOP(=O)(O)OCCSC(=S)N1CCCCCC1`, the IC50 in the assay with HEK293 was 54 µM; with MCF7 [5], 74 µM; in assay [6] it was over 100 µM; in the assay with MDA-MB-231, 38 µM; in assay [10] it was 86.1 µM.

As for `CCCCCCOP(=O)(O)OCCSC(=S)N1CCCCCC1`, the IC50 in the assay with HEK293 was 70.5 µM; in the assay on MCF7 [5] it was 55 µM; in assay [6], over 100 µM; in the assay on MDA-MB-231, 17.2 µM; in assay [10], 77.4 µM.

With `CCCCCCCCOP(=O)(O)OCCSC(=S)N1CCN(C)CC1`, the half-maximal inhibitory concentration (IC50) with HEK293 is 86 µM; in the assay with MCF7 [5], 46 µM; in assay [6], over 100 µM; in the assay with MDA-MB-231 it was 58.5 µM; in [10], over 100 µM.

Consider `CCCCCCCCCCOP(=O)(O)OCCSC(=S)N1CCCCCC1`, for which the half-inhibitory concentration (IC50) was 70 µM in the assay with HEK293; 43.3 µM in the assay on MCF7 [5]; 32.9 µM in assay [6]; 11.4 µM with MDA-MB-231; 23.9 µM in [10].

`CCCCCCCCCCOP(=O)(O)OCCSC(=S)N1CCN(C)CC1`: the IC50 is over 100 µM in the assay with HEK293; 99.6 µM in the assay with MCF7 [5]; 80 µM in assay [6]; 29 µM in the assay on MDA-MB-231; 82.3 µM in assay [10].

Consider `CCCCCCOP(=O)(O)OCCSC(=S)N1CCN(C)CC1`, for which the IC50 with HEK293 was over 100 µM; in the assay on MCF7 [5], 58 µM; in [6], over 100 µM; in the assay on MDA-MB-231, 73 µM; in assay [10], over 100 µM.

For `CCCCCCCCCCCCCCCCOP(=O)(O)OCCSC(=S)N1CCCC1`, the IC50 was over 100 µM in the assay on HEK293; 72 µM with MCF7 [5]; 65.7 µM in [6]; 69 µM in the assay on MDA-MB-231; 28.9 µM in assay [10].

For `CCCCCCCCCCCCCCCCOP(=O)(O)OCCSC(=S)N1CCN(C)CC1`, the 50% inhibitory concentration (IC50) with HEK293 was over 100 µM; in the assay on MCF7 [5], over 100 µM; in [6] it was 95.2 µM; in the assay with MDA-MB-231, over 100 µM; in assay [10], 49.3 µM.

As to `CCCCCCCCOP(=O)(O)OCCSC(=S)N1CCCC1`, the concentration for half-maximal inhibition (IC50) in the assay on HEK293 is 28.3 µM; in the assay on MCF7 [5], 53 µM; in assay [6], over 100 µM; with MDA-MB-231 it was 69 µM; in [10] it was 47.1 µM.

Turning to `CCCOP(=O)(O)OCCSC(=S)N1CCCCC1`, the IC50 in the assay with HEK293 was over 100 µM; in the assay on MCF7 [5] it was over 100 µM; in assay [6], over 100 µM; in the assay with MDA-MB-231, 68 µM; in [10], over 100 µM.
